Data taken from the EternaBench riboswitch data.

Tested on: MS2 coat protein
Assay: apparent Kd, MS2 coat protein; higher = weaker binding; RNA-MaP array; FMN 200 µM where present
How it was run: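 Binding was read on Illumina sequencing-chip clusters where stalled E. coli RNA polymerase had transcribed each design. A titration of SNAP-549-labelled MS2 coat protein began at 0.7 or 1.5 nM and doubled to 3 µM, once without ligand and once with constant ligand, in 100 mM Tris-HCl pH 7.5, 80 mM KCl, 4 mM MgCl2, BSA, DTT, yeast tRNA and Tween-20. The apparent Kd is the median of filtered per-cluster binding-curve fits, based on green signal normalised to red-channel RNA signal and control-cluster median Fmax.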

[1] = designed as: ON switch for flavin mononucleotide, no ligand
[2] = ligand present: flavin mononucleotide, designed as: ON switch for flavin mononucleotide
[3] = designed as: OFF switch for flavin mononucleotide, no ligand
[4] = ligand present: flavin mononucleotide, designed as: OFF switch for flavin mononucleotide

GUGGCUCCCACAGGAUAUCCACAUGAGGAUCACCCAUGUCUAAUUAACAAAGGAGAAGGGUGGGACAAUUCUGGUGACUGAGAA
apparent Kd [1]: 30.1 nM | apparent Kd [2]: 4.89 nM

GUGGGUCGGGAGGAUAUUCGGGCUCAUGGGCUUGGAGAAGGCUCGACAUGAGGAUCACCCAUGUAAGUGUUCUU
apparent Kd [3]: 50 nM | apparent Kd [4]: 621 nM

GUGGGUGAUGGAGGAUAUGACGACGGGUUUUACAUGAGGAUCACCCAUGUGGCGUUCCGCAAAAGUCAGAAGGCCAGGUAUACU
apparent Kd [1]: 332 nM | apparent Kd [2]: 40.6 nM

GUGGUACAUGAGGAUCACCCAUGUAAGGAUAUAGUCGUCUGGUGGUCUCGGGUGGUGGCUAGAAGGUGCGUGCG
apparent Kd [3]: 189 nM | apparent Kd [4]: 177 nM

GUGGUACAUGAGGAUCACCCAUGUUAGGAUAUCGCGUGAGGUUUUACUUCCACACACACGAGAAGGGACGUCUU
apparent Kd [3]: 44.3 nM | apparent Kd [4]: 36.2 nM

GUGGUCAGACAUGAGGAUCACCCAUGUGGAAUAAAUAACACACAGGAUAUGUAAUAUAGGAUAUAACAGAAGGGUGGAUUGGUG
apparent Kd [1]: 318 nM | apparent Kd [2]: 168 nM

GUGGUCAGACAUGAGGAUCACCCAUGUGGAAUAAAUAACAGACAGGAUAUCUAAUAUAGGAUAUAGGAGAAGGGUCGAUUGGUG
apparent Kd [1]: 89 nM | apparent Kd [2]: 85.3 nM

GUGGUCAGACAUGAGGAUCACCCAUGUGGAAUAAAUAACAGACAGGAUAUGUAAUAUAGGAUAUAACAGAAGGGUCGAUUGGUG
apparent Kd [1]: 89 nM | apparent Kd [2]: 77.9 nM

GUGGUCAGACAUGAGGAUCACCCAUGUGGAAUAAAUAAGGAAUAGGAUAUCGAAUAUAGGAUAUACGAGAAGGGUUGGUUGGUG
apparent Kd [1]: 121 nM | apparent Kd [2]: 131 nM

GUGGUCAGACAUGAGGAUCACCCAUGUGGAAUAAAUAAGGAGAAGGAUAUGGAAUAUAGGAUAUACCAGAAGGUCUGGUUGGUG
apparent Kd [1]: 79 nM | apparent Kd [2]: 90.7 nM

GUGGUCUCCGCAGGAUAUGGCUCGGGCACGACACCAGAAGGGCGGACAUGAGGAUCACCCAUGUUCGCGGGUGGGUCCUAAGGA
apparent Kd [3]: 6.39 nM | apparent Kd [4]: 7.49 nM

GUGGUGCAUAUACGUGGAUGUACAUGAGGAUCACCCAUGUAAGAGGAUAUGCGGAUACUAGCUCAGCAGAAGGCUUACAACUGA
apparent Kd [3]: 11.3 nM | apparent Kd [4]: 41 nM

GUGGUGCGUAUACGUGGAUGUACAUGAGGAUCACCCAUGUAAGAGGAUAUGCGGAUACUAGCUCAGCAGAAGGCUUACAAAUGA
apparent Kd [3]: 23.1 nM | apparent Kd [4]: 92.1 nM

GUGGUUGUCGUAGGAUAUGUAGGAUAUUCCUACAUGAGGAUCACCCAUGUUCGCAUGGAAGAAGGACAGAAGGACGAUGACCAA
apparent Kd [1]: 1160 nM | apparent Kd [2]: 9.11 nM

GUGGUUGUCGUAGGAUAUGUAGGAUAUUCCUACAUGAGGAUCACCCAUGUUCGCAUGGAAGAAGGACAGAAGGACGAUGACCAG
apparent Kd [1]: 801 nM | apparent Kd [2]: 22.7 nM

GUGUACAGAGGAUAUACAUAAGCAUGGAAACAUGCAUCUUCACAUGAGGAUCACCCAUGUAGAAGGCUGUACAC
apparent Kd [3]: 18.1 nM | apparent Kd [4]: 75.6 nM

GUGUACAUUCGAGGAUAUCGGAGAGAGAUCAUUCGAGAAGGCGAUUCAUGAUGUAUUAUCCUGGACAUGAGGAUCACCCAUGUG
apparent Kd [1]: 109 nM | apparent Kd [2]: 74.6 nM

GUGUACGCAGGAUAUACAUGAGGAUCACCCAUGUGAAUAAGAUAGAAUAAGAUAAAGUGUAGAAGGGCGAGUGU
apparent Kd [3]: 35.2 nM | apparent Kd [4]: 34.9 nM

GUGUACGGAGGAUAUAUGUGGGCAGGCUGACCUGCAGCUUCACAUGAGGAUCACCCAUGUAGAAGGCUGUGCAC
apparent Kd [3]: 22.2 nM | apparent Kd [4]: 92.9 nM

GUGUAGAGAGGAUAUACAUGAGGAUCACCCAUGUGAAUAAGAUAGAAUAAGAUAAAGUGUAGAAGGCUUAGUGU
apparent Kd [3]: 33.5 nM | apparent Kd [4]: 25.9 nM

GUGUAGAUAGGAUAUGCAAGAGUCUAGCGAAGCUAGAUUCUACAUGAGGAUCACCCAUGUAGAAGGGUCUACAC
apparent Kd [3]: 18.3 nM | apparent Kd [4]: 16.1 nM

GUGUAGAUAGGAUAUGCAUGAGUCUAGCGAAGCUAGGCUCUACAUGAGGAUCACCCAUGUAGAAGGGUCUACAC
apparent Kd [3]: 20.6 nM | apparent Kd [4]: 17.2 nM

GUGUAGAUAUCAGGAUAUCCAUUUCCUACAUGAGGAUCACCCAUGUAGAUGAUCACCCAUGUAAAGGAGAAGGGAUAUCUAUAC
apparent Kd [1]: 206 nM | apparent Kd [2]: 173 nM

GUGUAGUCAGGAUAUACAUAGGAAGAGAAGAGAAGAGAAGCACAUGAGGAUCACCCAUGUAGAAGGGACAGUGU
apparent Kd [3]: 70.9 nM | apparent Kd [4]: 82.9 nM

GUGUAGUCAGGAUAUACAUGAGGAUCACCCAUGUGAAUAAGAUAGAAUAAGAUAAAGUGUAGAAGGGAUAGUGU
apparent Kd [3]: 29.6 nM | apparent Kd [4]: 25.7 nM

GUGUCGUCAGGAUAUCCUACAUAACUAUCGUUGUUACCAUUGGAGAAGGGACAUGAGGAUCACCCAUGUUUUCC
apparent Kd [3]: 19.3 nM | apparent Kd [4]: 19.7 nM

GUGUGCAGAGGAUAUACAGAGGAAAAGAAGAAAGAAGAGGGACAUGAGGAUCACCCAUGUAGAAGGCUGAGUGU
apparent Kd [3]: 33.9 nM | apparent Kd [4]: 35.2 nM

GUGUGCUGAGGAUAUACAGAGGAAGAUAAUACAAUAUAAGUACAUGAGGAUCACCCAUGUAGAAGGCAGAGUGU
apparent Kd [3]: 28.2 nM | apparent Kd [4]: 26.4 nM

GUUAAGAACUAAGGAUAUUGAAUACAUAUGUUUAACAUGAGGAUCACCCAUGUGGGUUGCGGUAUCGAGAAGGUAGAAUAAUAG
apparent Kd [1]: 115 nM | apparent Kd [2]: 113 nM

GUUACAUGAGGAUCACCCAUGUAUGUGUGGGAGUAAGUGUCUUAGGAUAUCUAUGAUUUAAUUGAAGAGAAGGAAGAUUGUUGU
apparent Kd [1]: 116 nM | apparent Kd [2]: 122 nM

GUUAUAACAGUCAGGAUAUUUAAGCUUAUCGAGCUAGAGAAGGGACAUGAGGAUCACCCAUGUAGCCUCGUUAG
apparent Kd [3]: 16 nM | apparent Kd [4]: 17.1 nM

GUUCUUCCUGUAAGGAUAUCCAUGUAUCAGUUUAUGGAGAAGGUACAUGAGGAUCACCCAUGUCACCCGCGUUA
apparent Kd [3]: 20.1 nM | apparent Kd [4]: 46.1 nM

GUUCUUCCUGUGAGGAUAUCCAUGUGUCGGUGUGUGGAGAAGGUACAUGAGGAUCACCCAUGUCACCCGCGUUU
apparent Kd [3]: 20.8 nM | apparent Kd [4]: 22.2 nM

GUUCUUCCUGUGAGGAUAUCCAUGUGUCGGUUUGUGGAGAAGGUACAUGAGGAUCACCCAUGUCACCCGCGUUU
apparent Kd [3]: 14.8 nM | apparent Kd [4]: 16.3 nM

GUUGCGUUUGUGAGGAUAUGCUGUUCCUUGGUUCGGCAGAAGGCACAUGAGGAUCACCCAUGUGGUGUCGUUCC
apparent Kd [3]: 15.5 nM | apparent Kd [4]: 28.7 nM

GUUGCUAUCGGAGGAUAUUCAUACCGGAAACGGACAUGAGGAUCACCCAUGUCGCGAAAGCGUUGGGAGAAGGCCGAUAGCAAC
apparent Kd [1]: 248 nM | apparent Kd [2]: 21.4 nM

GUUGCUAUCGGAGGAUAUUCAUACCGGAAACGGACAUGAGGAUCACCCAUGUGCGGAAACGCUUGGGAGAAGGCCGAUAGCAAC
apparent Kd [1]: 210 nM | apparent Kd [2]: 22.1 nM

GUUGGUGUAGAAGGAUAUUGGUGAUGCGUCUUGUACAUGAGGAUCACCCAUGUCACUCUGCACGCCGAGAAGGUCUGCAAAUGG
apparent Kd [1]: 70 nM | apparent Kd [2]: 48.1 nM

GUUUAGUGAGGAUAUGCGGCAUCGAUCGAGCGCGGUCGGCUACAGAAGGCACAUGAGGAUCACCCAUGUUUCUC
apparent Kd [3]: 41 nM | apparent Kd [4]: 278 nM

GUUUAGUGAGGAUAUGUGGCGUGGAUCGAGCGCGGUCUGCUACAGAAGGCACAUGAGGAUCACCCAUGUUUCUC
apparent Kd [3]: 166 nM | apparent Kd [4]: 329 nM

GUUUAGUGAGGAUAUGUGGCUUCGAUCGUGAGAUCGAGGCUACAGAAGGCACAUGAGGAUCACCCAUGUUCCUG
apparent Kd [3]: 16 nM | apparent Kd [4]: 64.3 nM

GUUUAGUGAGGAUAUGUGGCUUCGAUCGUGCGCGGUCGGCUACAGAAGGCACAUGAGGAUCACCCAUGUUCCUC
apparent Kd [3]: 37.1 nM | apparent Kd [4]: 506 nM

GUUUAGUGAGGAUAUGUGGCUUCGAUCGUGCGCGUUCGGCUACAGAAGGCACAUGAGGAUCACCCAUGUUCCUC
apparent Kd [3]: 445 nM | apparent Kd [4]: 704 nM

GUUUCACAUGAGGAUCACCCAUGUGAGGAUAUCUAUUUGUUAACCGUAGUUAAUAGAUAGAGAAGGCGCGUGAU
apparent Kd [3]: 69 nM | apparent Kd [4]: 74.5 nM

GUUUCGUGAGGAUAUGUGGCUUCGAUCGUGCGAAAGAGGCUACAGAAGGCACAUGAGGAUCACCCAUGUUCCUC
apparent Kd [3]: 38.2 nM | apparent Kd [4]: 536 nM

GUUUCGUGAGGAUAUGUGGCUUCGAUCGUGCGAACGAGGCUACAGAAGGCACAUGAGGAUCACCCAUGUUCCUC
apparent Kd [3]: 37.4 nM | apparent Kd [4]: 481 nM

GUUUGGGCAGGAUAUACAUGAGGAUCACCCAUGUGUUUUUUGUGUGUUUUGUUAUCGUGUAGAAGGGUUCGGGC
apparent Kd [3]: 68.5 nM | apparent Kd [4]: 147 nM

UAAAAGACUAGCAAAUAAGUUCCACAUGAGGAUCACCCAUGUCAGGAUAUGAGCAGCAAAGCUGCUCAGAAGGGAUAGCUAGUC
apparent Kd [3]: 6.45 nM | apparent Kd [4]: 6.39 nM

UAAAAUCAUGUAGGAUAUGCGUGGCGAAGCUAUGCAGAAGGACAUGAGGAUCACCCAUGUCUUAGCUAGCGUACUAGCUUAAAG
apparent Kd [3]: 12.9 nM | apparent Kd [4]: 49.7 nM

UAAAAUUUACGAGGAUAUCCAAAGGUAGACAUAGGAGAAGGCGUACAUGAGGAUCACCCAUGUACCAAUAAAUGGGUUUCUCAA
apparent Kd [3]: 20.8 nM | apparent Kd [4]: 57.8 nM

UAAACACCCUCAUGUACCUGAGGACAUGAGGAUCACCCAUGUGAGGAUAUAGCCAUUAAAUCUAACUAGAAGGUAUAGGAAAUC
apparent Kd [3]: 772 nM | apparent Kd [4]: 612 nM

UAAACAUGAGGAUCACCCAUGUAAAGAUCGGUAGUAGAGAGUGAGGAUAUACUAAAAUUUAUAGAGUAGAAGGCACUGGGUUCU
apparent Kd [1]: 38.4 nM | apparent Kd [2]: 28.6 nM

UAAACAUGAGGAUCACCCAUGUAAAGAUCGGUAGUAGAGAGUGAGGAUAUACUAAAUUUAAUGGAGUAGAAGGCACUGGGUUCU
apparent Kd [1]: 44.8 nM | apparent Kd [2]: 30.9 nM

UAAACGUUCUAGAAGGUGCUUUUGUUAAACAAGCAAGGAUAUAGACAUGAGGAUCACCCAUGUCUUUGUGACAUCGACAUACUU
apparent Kd [3]: 8.44 nM | apparent Kd [4]: 11.2 nM

UAAAUACAUGAGGAUCACCCAUGUCAAAAGACAUGAGGAUAUGUACAGACUUCGGUCUGUACAGAAGGCAUGAAAA
apparent Kd [1]: 680 nM | apparent Kd [2]: 55.4 nM

UAAAUGUGAGGAUAUCAGGUGUGCUAGAAUACUGGUACAUCUGAGAAGGCACAUGAGGAUCACCCAUGUUCCUU
apparent Kd [3]: 16.4 nM | apparent Kd [4]: 41 nM
